According to ChEMBL document CHEMBL4834437, “Improvement of Oral Bioavailability of Pyrazolo-Pyridone Inhibitors of the Interaction of DCN1/2 and UBE2M” (J Med Chem, 2021):

What was measured:
[1] = Toxicity in C57BL/6 mouse assessed as adverse effect at 15 mg/kg, iv administered as single dose measured after 48 hrs; type: organism-based; details: in vivo
Outline: (§1)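 Mice were watched for adverse reactions for 48 h after a single iv (15 mg/kg) or oral (50 mg/kg) dose. Vehicle was EtOH/PG/PEG/PBS (10/10/40/39, pH 7.4) with 1% (w/v) […]-β-cyclodextrin.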

[2] = Toxicity in C57BL/6 mouse assessed as adverse effect at 50 mg/kg, po administered as single dose measured after 48 hrs; type: organism-based; details: in vivo; outline: as §1
[3] = mouse, in vivo, po, 50 mg/kg, 24 h

For `CCN1C(=O)[C@@H](NC(=O)c2cccc(C)c2)[C@@H](c2ccc(F)cc2)c2c(C)nn(-c3ccccc3)c21` (relative stereo), the Activity [1] was “Non-Toxic”, the Activity [2] was “Non-Toxic” and the Cmax [3] was 360 nM.
